For test [1], the system named is RKO. Briefly: Cytotoxicity against human RKO cells assessed as reduction in cell viability incubated for 24 hrs by MTT assay. Format: functional, cell-based. In a few lines:
(§1)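 Cells were kept in McCoy's 5A with 10% fetal bovine serum, streptomycin and 100 units·mL⁻¹ penicillin at 37 °C under 5% CO₂/95% air. Viability was read by MTT optical density. IC50 is the concentration that lowers optical density by 50% relative to untreated cells. Values are means with SD of at least three independent determinations.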
A general note: Tetrazolium assays rely on reduction of a dye to a coloured formazan, in cell work by metabolically active cells.

The subject of test [2] is HCT-116. As to the kind of experiment: Induction of apoptosis in human HCT116 cells assessed as late apoptotic cells level at 4 uM incubated for 24 hrs by Annexin V-FITC/PI staining based cytometry (reference value: 0.5%). The format is functional.
For test [3], the system named is RKO. As to the kind of experiment: Inhibition of colony formation of human RKO cells incubated for 24 hrs by crystal violet staining based photography. Format: functional, cell-based. The essentials:
(§2)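 Cells (HCT116, RKO, HCT116 p53-/-, HCT116 Bax-/-) seeded at 300 per well in 12-well plates for 48 h, then treated 24 h. Drug medium replaced with fresh medium; about 10 days later colonies stained 15 min with crystal violet, photographed and counted. Run in triplicate.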

Test [4] deals with HCT-116. As to the kind of experiment: Induction of apoptosis in Bax-/- human HCT116 cells assessed as viable cells level incubated for 48 hrs by Annexin V-FITC/PI staining based cytometry (reference value: 92.9%). Format: functional. The essentials: (§3)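 Cells were plated at 5×10^5 per well and treated once 80% confluent. After trypsinisation and two washes in ice-cold PBS (pH 7.4), cells were stained with Annexin V-FITC and PI for 15 min at room temperature in the dark. Analysis was by flow cytometry. The legend gives vehicle or 4 µM for the p53-/- and Bax-/- lines.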

Test [5] deals with HCT-116. Briefly: Inhibition of colony formation of human HCT116 cells pre-treated with 7.5 mM GSH for 2 hrs followed by 16 to 32 uM compound addition and further incubated for 24 hrs and measured after 10 days post dose in fresh medium by crystal violet staining based photography. The format is functional, cell-based. In a few lines: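 HCT116 seeded at about 300 per well in 12-well plates and grown 2 h. Pre-treated 2 h with H2O, 7.5 mM L-NAC or GSH, then exposed to compound for 24 h. Colonies grown 10 days in fresh medium, stained with crystal violet and counted. Triplicate wells.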

In test [6] the test system is HCT-116. As to the kind of experiment: Induction of apoptosis in Bax-/- human HCT116 cells assessed as early apoptotic cells level pre-incubated with 20 uM pan-caspase inhibitor Z-VAD-FMK for 5 hrs followed by compound addition and further incubated for 48 hrs by Annexin V-FITC/PI staining based cytometry (reference value: 6.8%). More on the design: scale not given: the % may be the effect or the level left. Format: functional.

The subject of test [7] is HCT-116. As to the kind of experiment: […] of ROS generation in human HCT116 cells at 8 uM incubated for 24 hrs by H2DCFDA dye based flow cytometry. Format: functional, cell-based. In a few lines: (§4)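 HCT116 cells pre-treated 5 h with H2O, 7.5 mM L-NAC or 7.5 mM GSH, then exposed to compound for 24 h. Cells collected, washed twice in PBS, and resuspended in serum-free McCoy's 5A with 10 nM H2DCFDA for 20 min at 37 °C in the dark. After two PBS washes, relative ROS measured by flow cytometry.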

Test [8] relates to HCT-116. As to the kind of experiment: Cytotoxicity against human HCT116 cells assessed as reduction in cell viability incubated for 24 hrs by MTT assay. Conditions: HCT-116, 24 h. The format is functional, cell-based. In a few lines:
as §1

Test [9] concerns HCT-116. As to the kind of experiment: Inhibition of colony formation of p53-/- human HCT116 cells at 4 to 16 uM incubated for 24 hrs by crystal violet staining based photography. Format: functional, cell-based. In a few lines: as §2
Test [10] relates to HCT-116. Briefly: Induction of apoptosis in Bax-/- human HCT116 cells assessed as late apoptotic cells level pre-incubated with 20 uM pan-caspase inhibitor Z-VAD-FMK for 5 hrs followed by compound addition and further incubated for 48 hrs by Annexin V-FITC/PI staining based cytometry (reference value: 0.1%). Format: functional. Also on record: scale not given: the % may be the effect or the level left.

The subject of test [11] is HCT-116. As to the kind of experiment: Induction of apoptosis in Bax-/- human HCT116 cells assessed as necrotic cells level pre-incubated with 20 uM pan-caspase inhibitor Z-VAD-FMK for 5 hrs followed by compound addition and further incubated for 48 hrs by Annexin V-FITC/PI staining based cytometry (reference value: 0.2%). The format is functional. Also on record: scale not given: the % may be the effect or the level left.

The test system of test [12] is HCT-116. As to the kind of experiment: Induction of apoptosis in human HCT116 cells assessed as viable cells level pre-incubated with 20 uM pan-caspase inhibitor Z-VAD-FMK for 5 hrs followed by compound addition and further incubated for 48 hrs by Annexin V-FITC/PI staining based cytometry (reference value: 98.7%). Format: functional.
The subject of test [13] is HCT-116. As to the kind of experiment: Induction of apoptosis in human HCT116 cells assessed as viable cells level at 4 uM incubated for 24 hrs by Annexin V-FITC/PI staining based cytometry (reference value: 96.6%). Format: functional.
The test system of test [14] is BGC-823. Briefly: Cytotoxicity against human BGC823 cells assessed as reduction in cell viability incubated for 24 hrs by MTT assay. The format is functional, cell-based. Conditions: BGC-823, 24 h. The essentials: as §1
In test [15] the test system is HCT-116. Briefly: Induction of apoptosis in human HCT116 cells assessed as viable cells level incubated for 48 hrs by Annexin V-FITC/PI staining based cytometry (reference value: 98.7%). The format is functional.
In test [16] the test system is HCT-8. Briefly: Cytotoxicity against human HCT8 cells assessed as reduction in cell viability incubated for 24 hrs by MTT assay. Conditions: HCT-8, 24 h. The format is functional, cell-based. In a few lines:
as §1

Test [17] concerns HCT-116. As to the kind of experiment: Induction of apoptosis in human HCT116 cells assessed as increase in cleaved PARP level at 4 uM incubated for 24 hrs by Western blot method. The format is functional, cell-based. The essentials:
(§5)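 Lysates were made in SDS buffer (2% SDS, 50 mM Tris-HCl pH 6.8) and quantified by BCA. Equal protein was run on 10% SDS-PAGE and transferred to PVDF. Membranes were blocked in 5% milk, probed overnight at 4 °C for cleaved PARP (1:1000) with GAPDH (1:5000), and detected with HRP secondary antibody and ECL.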
(In general: Immunoblotting shows a protein as a band on a membrane.)

Test [18] relates to HCT-116. Briefly: Induction of apoptosis in human HCT116 cells assessed as early apoptotic cells level at 4 uM incubated for 24 hrs by Annexin V-FITC/PI staining based cytometry (reference value: 1.3%). The format is functional.
Test [19] concerns HCT-116. As to the kind of experiment: Induction of apoptosis in Bax-/- human HCT116 cells assessed as late apoptotic cells level at 4 uM incubated for 48 hrs by Annexin V-FITC/PI staining based cytometry (reference value: 0.2%). Format: functional. In a few lines: as §3
Test [20] concerns HCT-116. As to the kind of experiment: Induction of apoptosis in human HCT116 cells assessed as G1 phase cells level at 4 uM incubated for 24 hrs by […]PI staining based cytometry (reference value: 65.2%). The format is functional. The essentials:
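Cells were treated for 24 h, then fixed in 75% ethanol at -20 °C overnight. RNA was digested with 0.2 mg/mL RNase A for 30 min at 37 °C. Cells were stained with 50 µg/mL PI for 30 min in the dark, and DNA content was read by flow cytometry.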

In test [21] the test system is HeLa. As to the kind of experiment: Cytotoxicity against human HeLa cells assessed as reduction in cell viability incubated for 24 hrs by MTT assay. Format: functional, cell-based. The essentials: as §1
The test system of test [22] is HCT-116. As to the kind of experiment: Induction of apoptosis in Bax-/- human HCT116 cells assessed as increase in cleaved PARP level at 4 to 16 uM by Western blot method. The format is functional, cell-based. The essentials:
as §5

Test [23] has as its system HCT-116. Briefly: Induction of apoptosis in human HCT116 cells assessed as early apoptotic cells level incubated for 48 hrs by Annexin V-FITC/PI staining based cytometry (reference value: 1.1%). Format: functional.
For test [24], the system named is HCT-116. As to the kind of experiment: […] of ROS generation in human HCT116 cells pre-treated with 7.5 mM L-NAC for […] followed by 8 uM compound addition and further incubated for 24 hrs by H2DCFDA dye based flow cytometry. The format is functional, cell-based. The essentials: as §4

SMILES strings stand for the structures. pIC50: −log10 of the molar value. Calls of active or inactive are those of the source. The calls are words filed in the database; no cut-off is given here.

Results on one molecule are retold here after ChEMBL document CHEMBL4190353, “Synthesis, structure-activity relationships and preliminary mechanism of action of novel water-soluble 4-quinolone-3-carboxamides as antiproliferative agents” (Eur J Med Chem, 2017).

What is called pIC50 is −log10 of the IC50, conventionally taken in molar units. Take `CCN(CC)CCCNC(=O)c1cn(CCCc2ccccc2)c2cc(Cl)ccc2c1=O.Cl`: the pIC50 is 5.31 in [1]; 5.24 in test [8]; 5.31 in test [14]; 5.17 in test [16]; 5.45 in [21]. Also, the Activity in [2] was 4.8%; in test [4], 65.1%; in test [6] it was 10.2%; in test [10] it was 0.9%; in test [11] it was 1.2%; in test [12], 80.4%. Besides, the Activity in test [13] stood at 52.7%; in test [15], 62.5%; in test [18], 38.2%; in test [19], 0.8%; in [20], 42.4%; in [23], 29.4%. Moreover, the inhibition result in [3] was “Dose-dependent effect”. Besides, the inhibition entry in test [5] and in test [24] was “inactive” throughout. In addition, the inhibition entry in test [7] and in test [9] was “Active” throughout. For the same molecule, the outcome in [17] and in test [22] was Active.
